Assay results pooled from the literature.
Lines come from different studies, so protocols differ.
EGFR G719S: Epidermal growth factor receptor (EGFR, Homo sapiens, UniProt P00533, G719S)
EGFR L858R: Epidermal growth factor receptor (EGFR, Homo sapiens, UniProt P00533, L858R)
EGFR del746-750: Epidermal growth factor receptor (EGFR, Homo sapiens, UniProt P00533, del746-750)
EGFR L858R/T790M: Epidermal growth factor receptor (EGFR, Homo sapiens, UniProt P00533, L858R/T790M)
EGFR T790M: Epidermal growth factor receptor (EGFR, Homo sapiens, UniProt P00533, T790M)
EGFR: Epidermal growth factor receptor (EGFR, Homo sapiens, UniProt P00533)
EGFR L861Q: Epidermal growth factor receptor (EGFR, Homo sapiens, UniProt P00533, L861Q)

SMILES | target | observed | technique | tested at | remaining binding [%]
COc1ccnn2ncc(-c3ccnc(N(C)C)n3)c12 | EGFR G719S | binding |  | 1 µM | 96
C[C@@H]1CN(c2cc(-c3nn(C)c4ccc(OC5(C)CC5)cc34)ncn2)C[C@H](C)O1 | EGFR L858R | cell-free assay | competition with immobilised ligand | 1 µM | 95
C[C@@H]1CCN(c2nccc(-c3cnn4ncccc34)n2)C1 | EGFR L858R | binding |  | 1 µM | 93
O=C(Nc1c[nH]nc1C(=O)NC1CCNCC1)c1cc(F)cc(F)c1 | Epidermal growth factor receptor (EGFR, Homo sapiens, UniProt P00533, G719C) | binding | competition with immobilised ligand | 1 µM | 100
O=C(NCCCN1CCOCC1)c1ccc(Nc2ncc(Cl)c(-c3ccc(Cl)s3)n2)cc1 | EGFR L858R | binding | competition with immobilised ligand | 1 µM | 82
COc1cc(-c2cn(C3CCc4c(F)cccc4N(CC(F)(F)F)C3=O)nn2)ccc1-n1cnc(C)c1 (centres unmarked) | EGFR L858R | cell-free assay | competition with immobilised ligand | 1 µM | 100
COc1cnc(Nc2cccc(S(N)(=O)=O)c2)nc1N1CCN(c2ccccc2)CC1 | EGFR G719S | binding | competition with immobilised ligand | 1 µM | 100
Nc1ncc2c(n1)-c1c([nH]c3ccc(C#CC4CC4)cc13)CCCC2 | EGFR del746-750 | binding | competition with immobilised ligand | 1 µM | 72
O=C(NCCCN1CCOCC1)c1ccc(Nc2nccc(-c3cc4ccccc4s3)n2)cc1 | Epidermal growth factor receptor (EGFR, Homo sapiens, UniProt P00533, del747-750/T751S) | binding | competition with immobilised ligand | 1 µM | 100
O=C(NC[C@@H]1[C@H]2CN(C(=O)OCc3cc(C(F)(F)F)cc(C(F)(F)F)c3)C[C@@H]12)c1ccc2[nH]nnc2c1 | EGFR L858R/T790M | cell-free assay | competition with immobilised ligand | 1 µM | 80
CCN1CCN(Cc2ccc(C(=O)Nc3ccc(C)c(Oc4ccc5c(c4)CC(=O)N5)c3)cc2C(F)(F)F)CC1 | EGFR del746-750 | binding | competition with immobilised ligand | 1 µM | 99
CNC(=O)[C@@H]1CC[C@@H](n2c(-c3ccc4cnccc4c3)nc3ccc(C(=O)NCc4cccc(C(N)=O)c4)cc32)C1 | EGFR T790M | binding | competition with immobilised ligand | 1 µM | 72
O=C(c1ccc(Nc2ncc(Cl)c(-c3cc4ccccc4s3)n2)cc1)N1CCC(N2CCCC2)CC1 | EGFR L858R | binding | competition with immobilised ligand | 1 µM | 81
C[C@@]1(Cc2ccc(C#N)cc2)C(=O)N(c2cc(Cl)cc(Cl)c2)c2ncc(C(=O)NC3(c4nc(C5CCC5)no4)CC3)n21 | Epidermal growth factor receptor (EGFR, Homo sapiens, UniProt P00533, del747-752/P753S) | cell-free assay | competition with immobilised ligand | 1 µM | 58
N[C@@H]1CCN(c2nccc(-c3cnn4ncccc34)n2)C1 | EGFR T790M | binding |  | 1 µM | 100
O=C(c1ccc(Nc2ncc(Cl)c(-c3ccc(Cl)s3)n2)cc1)N1CCC(N2CCCC2)CC1 | EGFR | binding | competition with immobilised ligand | 1 µM | 86
CC1CCCN1c1nccc(-c2cnn3ncccc23)n1 (centres unmarked) | EGFR T790M | binding |  | 1 µM | 100
O=C(c1ccc(Nc2nccc(-c3cc4ccccc4s3)n2)cc1)N1CCC(N2CCCC2)CC1 | Epidermal growth factor receptor (EGFR, Homo sapiens, UniProt P00533, del752-759) | binding | competition with immobilised ligand | 1 µM | 93
c1cncc(-c2cccc(Nc3nccc(NC4CCCCC4)n3)c2)c1 | EGFR | binding | competition with immobilised ligand | 10 µM | 56
O=C(N[C@H]1CCCCC/C=C\C2C[C@@]2(C(=O)O)NC(=O)[C@@H]2C[C@@H](Oc3ccncc3)CN2C1=O)OC1CCCC1 (some centres unmarked) | EGFR del746-750 | cell-free assay | competition with immobilised ligand | 1 µM | 78
COc1cnc(Nc2cccc(S(N)(=O)=O)c2)nc1N1CCN(c2ccccc2)C(=O)C1 | EGFR | binding | competition with immobilised ligand | 1 µM | 100
Cn1nc(C(=O)NCc2ccc(C(=O)O)cc2)cc1-c1ccc2[nH]ccc2c1 | EGFR L861Q | cell-free assay | competition with immobilised ligand | 0.1 µM | 69
CN(C)c1nccc(-c2cnc3ncccn23)n1 | EGFR L861Q | binding |  | 1 µM | 90
CC(=O)N1CCC(c2ccc(C(=O)NC(=N)N)cc2C(F)(F)F)CC1 | EGFR L861Q | cell-free assay | competition with immobilised ligand | 1 µM | 91
O=C(NCC1CCOCC1)c1n[nH]cc1NC(=O)c1c(F)cccc1F | EGFR L858R/T790M | binding | competition with immobilised ligand | 1 µM | 97
CN(C)c1ncc(F)c(-c2cnn3ncccc23)n1 | EGFR | binding |  | 1 µM | 82
Cc1cnc(Nc2ccc(C(=O)N3CCC(N4CCCC4)CC3)cc2)nc1-c1cc2ccccc2s1 | EGFR del746-750 | binding | competition with immobilised ligand | 1 µM | 100
c1cnn2ncc(-c3ccnc(N4CCC45COC5)n3)c2c1 | EGFR G719S | binding |  | 1 µM | 100
COc1cc(-c2cn(C3CCc4ccccc4N(CC(F)(F)F)C3=O)nn2)ccc1-n1ccc(C)n1 (centres unmarked) | EGFR T790M | cell-free assay | competition with immobilised ligand | 1 µM | 59
